Shown are actives, neighbours in structure and some others; about 1.5% of the full set was active somewhere.
APJ agonist – activates the human apelin receptor APJ; hit rate 0.11% among 330,000; activation, % at 20 µM; CHO-K1 APJ PathHunter beta-arrestin, luminescence; 0% DMSO wells, 100% apelin;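 active = activation more than six SD over the plate average, tested at 20 µM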;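 also: 0% = DMSO alone and 100% = apelin-13 at 10 nM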
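Incubation: overnight seeding, 90 min compound at 25 °C, 1 h detection; test system: PathHunter CHO-K1 APJ (AGTRL-1) beta-arrestin reporter cells; amount: 1000 cells/well; doses: one dose, 20 µM compound, 1% DMSO; measured by: beta-gal luminescence; measure: agonist-driven arrestin binding to APJ; benchmarks: negative DMSO alone, positive Apelin-13 at 10 nM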
EBI2 block – antagonists of human EBI2 receptor. AID 651636. inhibition, % at 5 µM. EBI2 beta-arrestin recruitment, luminescence, 7a,25-OHC stimulated. P32249. hit rate 0.81% among 360,000; in the data active = inhibition above about 38%;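 also: enzyme fragment complementation signal reports receptor beta-arrestin coupling in cells; 0% = agonist plus DMSO wells and 100% = wells without agonist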
APJ antag – APJ receptor antagonism. CHO-K1 APJ beta-arrestin complementation, luminescence. inhibition, % at 20 µM. hit rate 0.32% among 330,000. AID 2521;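 active = inhibition above about 40% at 20 µM, limit read from the data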;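 also: cells challenged with 10 nM apelin-13 agonist together with compound; plate controls were apelin-13 plus DMSO wells for no effect and DMSO wells lacking apelin-13 for full effect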
CXCR6 block – CXCR6 (human) receptor inhibition | O00574 | CHO-K1 PathHunter CXCR6 beta-arrestin, luminescence | inhibition, % at 20 µM | hit rate 0.36% among 360,000 | AID 602244; in the data active = inhibition above about 34%, passing the limit was not always enough;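 also: antagonist mode with CXCL16 agonist at 10 nM final; 0% = 10 nM CXCL16 with DMSO and 100% = unstimulated wells without agonist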
CCR6 antag – antagonists of human CCR6 receptor | hit rate 0.49% among 340,000 | P51684 | inhibition, % at 20 µM | CHO-K1 CCR6 PathHunter beta-arrestin, luminescence, CCL20-stimulated;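 active = compounds whose inhibition of the agonist-driven luminescence signal at 20 µM reaches about 50%, limit read from the data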;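 also: cells stimulated with CCL20 at 14 nM final; plate controls were DMSO with CCL20 for no effect and DMSO without agonist for full effect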
Target sequence (P51684 whole entry, looked up): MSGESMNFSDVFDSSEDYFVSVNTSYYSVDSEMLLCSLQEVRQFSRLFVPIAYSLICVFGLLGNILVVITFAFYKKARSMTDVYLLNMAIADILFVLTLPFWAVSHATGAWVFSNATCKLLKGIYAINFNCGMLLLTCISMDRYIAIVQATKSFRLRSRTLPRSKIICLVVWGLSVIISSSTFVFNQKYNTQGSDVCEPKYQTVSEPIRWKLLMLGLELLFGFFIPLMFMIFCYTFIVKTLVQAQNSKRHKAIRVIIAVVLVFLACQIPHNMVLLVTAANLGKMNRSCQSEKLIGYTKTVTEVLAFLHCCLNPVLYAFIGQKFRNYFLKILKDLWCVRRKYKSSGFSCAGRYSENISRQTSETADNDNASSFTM
EBI2 conf – confirmation of human EBI2 receptor antagonists; shares compounds with EBI2 block; EBI2 beta-arrestin luminescence, 7a,25-OHC antagonism; inhibition, % at 5 µM; hit rate 29% among 2,400; AID 651997;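 active = inhibition of at least 50%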
EBI2 ag – EBI2 agonism counter-screen; shares compounds with EBI2 block; EBI2-expressing cells, agonist mode, luminescence, 60 min; 0% vehicle, 100% 7α,25-dihydroxycholesterol control; activation, % at 5 µM; 2,400 tested, under 10 active;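 active = activation of at least 50%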
bGal cs – counter-screen for EBI2 antagonists: E. coli beta-galactosidase inhibition. AID 652176. purified beta-galactosidase, luminescent Galacton Star, 15 min. inhibition, % at 5 µM. hit rate 1% among 2,400. shares compounds with EBI2 block;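 active = replicate-average signal at least 3 plate SD below neutral wells, shown as high inhibition, flagging enzyme-inhibiting false positives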;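 also: 0% = DMSO wells with enzyme and 100% = wells lacking enzyme; higher means stronger loss of beta-gal luminescence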
The depositor's hits bear a star; . = not tested or not shown.

SMILES	APJ agonist	EBI2 block	APJ antag	CXCR6 block	CCR6 antag	EBI2 conf	EBI2 ag	bGal cs
COc1ccc(N2CCN(c3nc(-c4cccs4)nc4ccccc34)CC2)cc1	-2	63*	5	-5	12	42	1	9
COc1ccc(CCN2C(=O)CC(N3CCN(C/C=C/c4ccccc4)CC3)C2=O)cc1OC (stereo unspecified)	-1	7	11	4	-1	.	.	.
CCOc1ccc(N2CC(C(=O)Nc3ccc(S(=O)(=O)N4CCCC4)cc3)CC2=O)cc1 (stereo unspecified)	2	53*	1	5	1	44	1	2
CCOC(=O)N(C)c1c(CC)nc2c(OCc3ccc(Cl)cc3Cl)cccn12	.	45*	.	11	.	77*	-1	-7
Cc1ccc(N2CC(C(=O)Nc3ccc(S(=O)(=O)N4CCCC4)cc3)CC2=O)cc1 (stereo unspecified)	4	55*	11	-3	9	30	0	0
COc1cccc(-c2cc(C(=O)N3CCN(Cc4ccccc4)CC3)no2)c1	-6	51*	-12	-1	-8	29	0	-8
Cc1ccc(C)c(N2CCN(C(=O)c3cc4c(C)nc5ccccc5c4o3)CC2)c1	-5	88*	-11	2	6	60*	-1	-12
COc1ccc(C(=O)c2sc3nc(-c4ccccc4)ccc3c2N)cc1	0	11	8	-4	-17	.	.	.
Cc1cc(Oc2nc3ccccn3c(=O)c2/C=C(\C#N)C(=O)NC2CCS(=O)(=O)C2)ccc1Cl (stereo unspecified)	3	49*	-7	-16	17	66*	-1	-14
CSc1ccc(C2=CC(=O)C[C@H](c3ccc(F)cc3)C2)cc1	-4	66*	10	2	28	50*	-1	-7
N#Cc1ccc(CSc2ccc(S(=O)(=O)N3CCCCCC3)cn2)cc1	0	14	17	-12	18	.	.	.
Cn1c(=O)c2c(nc(N/N=C/c3ccc(OC(=O)c4ccco4)cc3)n2Cc2ccccc2Cl)n(C)c1=O	1	54*	-12	-10	-3	34	0	11
O=C(NCCOc1ccccc1)C(c1ccccc1)c1ccccc1	-2	53*	-17	12	16	44	-1	-16
CC(CCC(=O)NN)C1CCC2C3CCC4CC(O)CCC4(C)C3CCC12C (stereo unspecified)	.	14	.	0	6	.	.	.
COc1ccc(/C=C/C(=O)N2CCN(S(=O)(=O)c3ccccc3Br)CC2)cc1OC	2	74*	1	3	7	49	-2	-12
CCC(C)Sc1ccc(-c2nc3ccc(C)cn3c2NCc2ccccc2)cc1 (stereo unspecified)	2	47*	19	6	12	24	1	6
Cc1ccc(S(=O)(=O)N2C[C@H]3C(=O)C[C@@H](c4ccccc4F)N(S(=O)(=O)c4ccc(C)cc4)[C@H]3C[C@H]2c2ccccc2F)cc1	.	14	.	8	.	.	.	.
COc1ccc(/C=C2/C(=O)N(c3ccccc3)N=C2C)cc1	2	0	12	2	10	.	.	.
O=C(c1ccc(Cl)cc1)c1c[nH]c(C(=O)C(Cl)(Cl)Cl)c1	-4	42*	25	-4	25	47	3	0
CCC(=O)Nc1ccc(N2CCN(C(=O)c3cccs3)CC2)cc1	-4	-15	10	-4	-3	.	.	.
CCc1ccc(N2CC(C(=O)Nc3ccc(S(=O)(=O)N4CCOCC4)cc3)CC2=O)cc1 (stereo unspecified)	-2	52*	-7	-6	15	43	0	7
CCOc1ccc(N=Cc2ccc3ccccc3c2)cc1	0	-1	7	-6	-10	.	.	.
CC1(C(=O)NCc2ccccc2)CSCC(=O)N1CCc1c[nH]c2ccccc12 (stereo unspecified)	.	19	.	.	.	.	.	.
CCn1c(O)c(/C=C2\C=Nc3ccccc32)sc1=Nc1ccccc1	2	53*	-1	6	2	38	0	2
N#Cc1ccc(C(=O)N2CCN(S(=O)(=O)c3ccc(Cl)s3)CC2)cc1	3	56*	32	-5	20	31	0	7
SMILES	APJ agonist	EBI2 block	APJ antag	CXCR6 block	CCR6 antag	EBI2 conf	EBI2 ag	bGal cs
COc1ccccc1C(CNC(=O)C1CC(=O)N(Cc2ccc(C)cc2)C1)N1CCCC1 (stereo unspecified)	0	3	14	2	18	.	.	.
O=C1C=C(c2ccc3ncccc3c2)C[C@@H](c2ccc(F)cc2)C1	-4	75*	9	-6	13	61*	-1	4
O=C(Nc1ccccc1C(=O)N1CCCCC1)c1cccs1	-5	0	4	6	1	.	.	.
CC(Cc1cccs1)NC(=O)CCCn1nnnc1CN1CCOCC1 (stereo unspecified)	7	4	-7	-15	1	.	.	.
CS(=O)(=O)N(CC(=O)NCCSc1ccc(Cl)cc1)c1ccc2c(c1)OCO2	0	87*	7	-8	39	63*	0	3
CC(=O)N1CCN(C(=O)COC(=O)COc2c(C)cc(C)cc2C)CC1	-2	-7	1	-10	5	.	.	.
COc1ccc(-n2cc(-c3ccc(Cl)cc3)[nH]c2=S)cc1	0	91*	-33	-18	-5	72*	1	8
COc1ccc(-n2c(Cc3cccn3C)nnc2SCC(=O)Nc2ccccc2F)cc1	-1	36	-51	-1	16	.	.	.
Cc1sc2nc(SCC(=O)N3CCOCC3)[nH]c(=O)c2c1-c1ccccc1	-2	9	3	8	-3	.	.	.
CN(C)CCCN(C(=O)CCc1ccccc1)c1nc2c(F)cccc2s1	-1	-10	2	0	14	.	.	.
CCc1ccc(C2CC(c3ccc(Cl)cc3)=NNC2=O)cc1 (stereo unspecified)	-1	61*	15	-26	-7	48	1	0
CCOC(=O)C1=CCN(S(=O)(=O)c2ccccc2C)C1c1cccc(Br)c1 (stereo unspecified)	.	67*	.	17	.	25	-1	-13
O=C1[C@@H]2Cc3c([nH]c4ccccc34)C(c3cccc([N+](=O)[O-])c3)N2C(=O)CN1C1CCN(Cc2ccccc2)CC1 (stereo partly specified)	-3	41*	1	10	.	37	0	5
CCOc1ccc(N2CC(C(=O)Nc3ccc(S(=O)(=O)N4CCCCC4)cc3)CC2=O)cc1 (stereo unspecified)	11	79*	3	-2	2	63*	-1	-21

Screening data: PubChem, Sanford-Burnham Center for Chemical Genomics
